Consider 5 molecules from article PMC8740777 (The FASEB Journal, 2022).

For experiment [1], the system named is Human primary astrocytes. Nature of the experiment: Ca2+ mobilization assay, agonistic application. Type of experiment: cell-based. The settings on record: for effect on intracellular Ca2+ mobilization as agonist: Fig. 2A, agonistic application. In outline:
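Human primary astrocytes were plated at 10 000 cells/well in 384-well plates (day 0), switched to FreeStyle 293 expression medium on day 1 for 18 h, then loaded with FLIPR Calcium 4 dye for 1 h […]. Intracellular Ca2+ was monitored kinetically across a concentration series up to 30 µM, and logEC50 was taken from concentration-response curves.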

For experiment [2], the system named is Human primary astrocytes. The experiment in a line: Ca2+ mobilization assay, functional antagonism. The settings on record: 18 h pretreatment, Fig. 2B,C. Type of experiment: cell-based. The essentials: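 Astrocytes were pretreated overnight (18 h) with 1 or 10 µM test compound, then loaded with calcium dye for 1 h without compound before S1P stimulation, with Ca2+ mobilization recorded. Inhibition was assessed against 10 µM S1P. Mean ± SD, n = 4, pooled from three independent experiments.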

Experiment [3] concerns the target T1, S1P1 (Homo sapiens, UniProt P21453). The experiment in a line: compensated interferometric reader. It is filed as binding. In outline: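 Nanovesicles were made by sonicating C6 glioblastoma cells overexpressing HA-tagged human S1P1, with vector-transfected C6 cells as control. Vesicles were incubated 1 h with increasing test compound concentrations. Compensated interferometric reader signal was read against a reference of compound without vesicles. Specific binding was taken as S1P1-vesicle signal minus control-vesicle signal.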

Experiment [4] addresses T1, S1P1. The experiment in a line: S1PR internalization assay, short-term. Type of experiment: cell-based. The settings on record: 1 µM, 1 h, FCM, normalized to vehicle. In outline: (§1)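 C6 glioblastoma cells stably expressing an HA-tagged human S1P receptor subtype, grown in high-glucose DMEM with 10% FBS and penicillin–streptomycin. Test compound or S1P (1 µM) applied for 1 h. Surface receptor stained with anti-HA (clone 3F10), then PE anti-rat IgG, and read by flow cytometry. Vector-transfected C6 cells served as negative control. Levels normalized to vehicle; n = 4 from two independent experiments.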

Experiment [5] addresses S1P2 (Homo sapiens, UniProt O95136). The experiment in a line: S1PR internalization assay, short-term. It is filed as cell-based. The settings on record: 1 µM, 1 h, FCM, normalized to vehicle. In outline: as §1
In experiment [6] the target is S1P3 (Homo sapiens, UniProt Q99500). The experiment in a line: S1PR internalization assay, short-term. The settings on record: 1 µM, 1 h, FCM, normalized to vehicle. It is filed as cell-based. The essentials: as §1
Experiment [7] deals with T2, S1P4 (Homo sapiens, UniProt O95977).
T2 sequence (O95977 1-384): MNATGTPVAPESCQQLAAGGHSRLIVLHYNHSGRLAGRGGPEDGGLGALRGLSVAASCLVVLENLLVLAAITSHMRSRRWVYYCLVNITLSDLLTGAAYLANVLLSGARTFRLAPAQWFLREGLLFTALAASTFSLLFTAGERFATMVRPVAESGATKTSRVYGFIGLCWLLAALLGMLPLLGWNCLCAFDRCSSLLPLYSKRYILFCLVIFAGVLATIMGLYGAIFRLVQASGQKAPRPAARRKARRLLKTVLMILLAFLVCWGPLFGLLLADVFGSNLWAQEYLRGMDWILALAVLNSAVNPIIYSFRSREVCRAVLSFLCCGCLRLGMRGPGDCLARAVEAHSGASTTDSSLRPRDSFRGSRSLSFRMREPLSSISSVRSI
The experiment in a line: S1PR internalization assay, short-term. It is filed as cell-based. The settings on record: 1 µM, 1 h, FCM, normalized to vehicle. The essentials: as §1

Experiment [8] addresses S1P5 (Homo sapiens, UniProt Q9H228). The experiment in a line: S1PR internalization assay, short-term. Type of experiment: cell-based. The settings on record: 1 µM, 1 h, FCM, normalized to vehicle. In outline: as §1
Experiment [9] deals with T1, S1P1. The experiment in a line: S1P1 internalization, wash-out experiment in S1P1-C6 cells. Type of experiment: cell-based. The settings on record: 1 µM for 4 h, 18 h compound-free medium, FCM.
Experiment [10] concerns the target S1P1‐EGFP fusion construct (Homo sapiens, UniProt P21453). The experiment in a line: S1P1-EGFP internalization imaging in human primary astrocytes. The settings on record: 1 µM, 1 h. It is filed as cell-based.
For experiment [11], the system named is Human primary astrocytes. The experiment in a line: cAMP AlphaScreen assay, Gαi-coupled agonist mode. It is filed as cell-based. The settings on record: Fig. 2D, 10 µM FSK. In outline:
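Primary human astrocytes suspended in HBSS with 0.5 mM IBMX, 5 mM HEPES and 0.1% BSA, 5000 cells/well. Compound added with 10 µM forskolin (final), 30 min at room temperature. Lysis buffer (pH 7.4) carried biotin-cAMP/donor beads, then 1 h dark. AlphaScreen read: excitation 680 nm, emission 570 nm. Baseline-corrected, normalized to S1P, three-parameter curve fit. Mean ± SD, n = 3–5 over three experiments.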
For orientation: In Alpha technology, singlet oxygen from a donor bead excites a nearby acceptor bead.

The test system of experiment [12] is Human primary astrocytes. Nature of the experiment: cAMP AlphaScreen assay, functional antagonism. The settings on record: 10 µM, 18 h pretreatment. It is filed as cell-based. The essentials: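 Astrocytes were pretreated 18 h with 10 µM test compound, then resuspended in HBSS with 0.5 mM IBMX, 5 mM HEPES and 0.1% BSA at 5000 cells/well. Cells were stimulated with S1P plus 10 µM forskolin for 30 min at room temperature. cAMP was read by AlphaScreen after 1 h dark incubation with donor beads in lysis buffer. Data were baseline-corrected, normalized to S1P response and fitted with three-parameter curves. Mean ± SD, n = 3–4.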

Experiment [13] deals with Human primary astrocytes. The experiment in a line: Single-cell RNA-seq of cytokine-stimulated astrocytes. It is filed as cell-based. The settings on record: 1 µM; for number of DEGs, cytokines + ponesimod vs cytokines: total. In outline:
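Primary human astrocytes (500 000 cells per 6 cm dish) received a cytokine mix (TNF-α, IFN-γ, IL-17, IL-1β, IL-6; 25 ng/ml each) ± 1 µM test compound for 24 or 48 h. 10x Chromium 3′ v3 capture targeted 10 000 cells, with NovaSeq sequencing and GRCh38 alignment. Data were normalized by regularized negative binomial regression and SNN-clustered. MAST DEGs: FDR p < .05, log2FC > 1.1. A fibroblast/pericyte cluster was excluded.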

Experiment [14] concerns cuprizone‐induced demyelination. Nature of the experiment: cuprizone-induced demyelination, preventative paradigm. It is filed as in vivo, C57BL/6J mice. The settings on record: 30 mg/kg b.i.d. oral during 5 weeks 0.2% cuprizone. In outline: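 Male C57BL/6J mice (8 weeks old) received 0.2% cuprizone diet for 5 weeks with concurrent oral test compound, 30 mg/kg suspension in 0.25% methylcellulose/0.05% polysorbate 80, twice daily 8 h apart. Brains were perfusion-fixed in 10% NBF and cryoprotected, then cut into 30 µm coronal sections. Sections were stained with Black Gold II and immunostained for Olig2 and Iba1. Signal was quantified in a constant ROI in the midline corpus callosum or cingulum.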

The test system is the same in experiment [15]. Nature of the experiment: cuprizone model, therapeutic paradigm. Type of experiment: in vivo, C57BL/6J mice. The settings on record: 30 mg/kg.
Experiment [16] has as its system S1P1. The settings on record: cited from earlier work.
Experiment [17] deals with MS fatigue. The settings on record: OPTIMUM Phase 3 study; cited from earlier work.

T1 sequence (P21453 whole entry): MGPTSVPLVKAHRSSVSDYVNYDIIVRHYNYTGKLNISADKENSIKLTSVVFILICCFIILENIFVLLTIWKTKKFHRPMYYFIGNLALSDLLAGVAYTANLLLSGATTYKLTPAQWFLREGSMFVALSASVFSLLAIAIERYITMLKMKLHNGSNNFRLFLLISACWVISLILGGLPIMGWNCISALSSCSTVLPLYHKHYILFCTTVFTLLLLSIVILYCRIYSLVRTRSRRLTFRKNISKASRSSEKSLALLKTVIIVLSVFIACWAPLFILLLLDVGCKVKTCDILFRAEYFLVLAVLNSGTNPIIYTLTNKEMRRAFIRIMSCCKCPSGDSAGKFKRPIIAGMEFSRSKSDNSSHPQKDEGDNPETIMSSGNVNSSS
Chain of S1P2 (O95136 whole entry): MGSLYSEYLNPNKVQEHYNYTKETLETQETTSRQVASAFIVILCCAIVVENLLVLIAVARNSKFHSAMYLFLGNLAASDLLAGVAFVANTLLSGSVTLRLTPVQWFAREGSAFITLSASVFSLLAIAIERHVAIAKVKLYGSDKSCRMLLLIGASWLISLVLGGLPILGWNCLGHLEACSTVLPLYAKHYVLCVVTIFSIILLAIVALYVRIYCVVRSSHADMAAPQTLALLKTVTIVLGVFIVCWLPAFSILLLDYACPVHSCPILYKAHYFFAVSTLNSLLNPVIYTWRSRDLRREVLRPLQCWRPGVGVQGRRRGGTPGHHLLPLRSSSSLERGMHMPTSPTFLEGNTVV
Chain of S1P3 (Q99500 whole entry): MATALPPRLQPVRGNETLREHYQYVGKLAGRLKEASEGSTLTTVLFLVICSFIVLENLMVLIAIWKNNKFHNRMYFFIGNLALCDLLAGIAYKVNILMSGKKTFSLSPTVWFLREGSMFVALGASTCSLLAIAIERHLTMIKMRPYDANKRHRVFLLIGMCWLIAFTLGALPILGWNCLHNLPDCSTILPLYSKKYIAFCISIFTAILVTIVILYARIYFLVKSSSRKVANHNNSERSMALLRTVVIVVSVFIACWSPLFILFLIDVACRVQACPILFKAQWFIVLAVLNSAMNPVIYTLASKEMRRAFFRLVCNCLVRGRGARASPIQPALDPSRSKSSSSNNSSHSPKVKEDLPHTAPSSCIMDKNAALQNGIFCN
Chain of S1P5 (Q9H228 whole entry): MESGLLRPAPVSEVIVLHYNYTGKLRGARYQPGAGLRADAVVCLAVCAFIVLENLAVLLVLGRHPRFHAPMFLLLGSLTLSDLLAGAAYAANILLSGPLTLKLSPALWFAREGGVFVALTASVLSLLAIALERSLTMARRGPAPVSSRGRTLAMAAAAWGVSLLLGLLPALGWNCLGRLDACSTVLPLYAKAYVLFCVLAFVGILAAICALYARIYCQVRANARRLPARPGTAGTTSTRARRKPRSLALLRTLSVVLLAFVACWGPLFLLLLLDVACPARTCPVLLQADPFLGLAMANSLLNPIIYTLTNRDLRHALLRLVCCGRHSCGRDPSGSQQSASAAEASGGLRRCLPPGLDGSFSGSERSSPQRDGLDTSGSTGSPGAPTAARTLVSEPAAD
Chain of S1P1‐EGFP fusion construct (P21453 whole entry, the tested form may be a part): as the sequence (P21453 whole entry) above

Take `CC(C)Oc1ccc(-c2nc(-c3cccc4c3CC[C@@H]4NCCO)no2)cc1C#N` [Ozanimod]: the “effect on intracellular Ca2+ mobilization as agonist” value in [1] is “none of the S1PR modulators (ponesimod, siponimod, ozanimod, or fingolimod‐P) affected intracellular Ca^2+ mobilization”. In addition, the “inhibition of S1P-induced Ca2+ mobilization (functional antagonism)” value in [2] is “blocked S1P‐induced Ca^2+ mobilization in a concentration‐dependent manner”.
With `CCC/N=C1\S/C(=C\c2ccc(OC[C@H](O)CO)c(Cl)c2)C(=O)N1c1ccccc1C` [Ponesimod], binding in experiment [3] was put at a Kd of 2.09 ± 0.27 nM. The “cell surface expression of S1P1” value in [4] is “only reduced the cell surface expression of S1P1”. The “cell surface expression of S1P2” value in experiment [5] is listed as “remained unchanged”. Moreover, in experiment [6], the “cell surface expression of S1P3” value is “remained unchanged”. In addition, the “cell surface expression of S1P4” value in experiment [7] is reported as “remained unchanged”. Also, the “cell surface expression of S1P5” value in experiment [8] is given as “remained unchanged”. Further, the “cell surface expression of S1P1 after wash-out” value in [9] is on record as “reduced cell surface expression of S1P1 for a sustained period of time”. Besides, the “S1P1 internalization (S1P1-EGFP imaging)” value in experiment [10] is “rapid S1P1 internalization”. Moreover, the “Ca2+ signal at highest concentration” value in [1] (30 µM, Figure S1) is reported as “induced a Ca^2+ signal only at the highest concentration”. In addition, the “effect on intracellular Ca2+ mobilization as agonist” value in experiment [1] is reported as “none of the S1PR modulators (ponesimod, siponimod, ozanimod, or fingolimod‐P) affected intracellular Ca^2+ mobilization”. In addition, in experiment [2], the “inhibition of S1P-induced Ca2+ mobilization (functional antagonism)” value is recorded as “blocked S1P‐induced Ca^2+ mobilization in a concentration‐dependent manner”. Besides, the “effect on inhibiting cAMP production as agonists” value in [11] is given as “Neither ponesimod nor fingolimod‐P showed any effect”. In addition, the “effect on S1P-induced cAMP inhibition (functional antagonism)” value in experiment [12] was “effectively blocked S1P‐induced cAMP inhibition”. Also, in experiment [13] (24 and 48 h), the “common DEGs: upregulated by cytokines and downregulated by ponesimod” value is reported as 2432 DEGs. In [13] (24 h), the “number of downregulated DEGs, cytokines + ponesimod vs cytokines” value came out at 4031; the “number of upregulated DEGs, cytokines + ponesimod vs cytokines” value worked out at 34; the “number of DEGs, cytokines + ponesimod vs cytokines” value is reported as 4065 DEGs. Besides, in experiment [13] (48 h), the “number of downregulated DEGs, cytokines + ponesimod vs cytokines” value is given as 822; the “number of upregulated DEGs, cytokines + ponesimod vs cytokines” value worked out at 130; the “number of DEGs, cytokines + ponesimod vs cytokines” value is 952 DEGs. In addition, the “cellular distribution on UMAP, ponesimod alone” value in experiment [13] (48 h, no cytokines) was “highly overlapping cellular distribution as compared to controls”. The “expression of S1PR1, S1PR2 and S1PR3” value in experiment [13] (cytokine-enhanced expression) is listed as “suppressed”. Also, in experiment [13] (cytokine-stimulated astrocytes), the FOS expression result is given as “significantly inhibited FOS expression”; the “metallothionein (MT) gene expression in Cluster 8” value is “significantly downregulated”; the “proliferating astrocyte clusters (Clusters 6, 9, and 12)” value is “blocked decreases in proliferating astrocyte clusters”. The “cellular fractions of reactive astrocyte clusters” value in [13] (cytokine-stimulated astrocytes, Clusters 3, 8, 10, 11, 15) is “selectively decreased the cellular fractions of Clusters 8, 10, and 15”. Besides, in experiment [14], the “GFAP+ astrocytes in the CC” value is reported as “increased in the CC”, the “GFAP+ astrocytes in the cingulum” value is listed as “tended to decrease in the cingulum”, the “Iba1+ microglia in the cingulum” value is “significantly decreased” and the “demyelination in the cingulum (black gold II staining)” value is “protected mice from demyelination in the cingulum”. Besides, the “number of Olig2+ oligodendrocytes in CC and cingulum” value in experiment [14] was “increased”. Also, in [15] (prolonged treatment (3 weeks)), the “remyelination after cuprizone diet cessation” value is listed as “significantly enhanced remyelination in the cingulum”. In [15] (short-term treatment (1 week)), the “remyelination after cuprizone diet cessation” value is “did not show any beneficial effects”. In addition, in experiment [16], the “selectivity for S1P1 as compared to other S1PRs” value was more than 10 fold. In addition, the “MS fatigue, secondary endpoint” value in experiment [17] is on record as “achieved a novel secondary endpoint of reduced MS fatigue”.
In turn, `CCc1cc(/C(C)=N/OCc2ccc(C3CCCCC3)c(C(F)(F)F)c2)ccc1CN1CC(C(=O)O)C1` [Siponimod] had a Kd in experiment [3] of 0.8 ± 0.97 nM. The “effect on intracellular Ca2+ mobilization as agonist” value in experiment [1] is recorded as “none of the S1PR modulators (ponesimod, siponimod, ozanimod, or fingolimod‐P) affected intracellular Ca^2+ mobilization”. Further, the “inhibition of S1P-induced Ca2+ mobilization (functional antagonism)” value in [2] was “minor”.
Take `CCCCCCCCc1ccc(CC[C@](N)(CO)COP(=O)(O)O)cc1` [Fingolimod-P, fingolimod phosphate]: in [1], the “effect on intracellular Ca2+ mobilization as agonist” value is reported as “none of the S1PR modulators (ponesimod, siponimod, ozanimod, or fingolimod‐P) affected intracellular Ca^2+ mobilization”. Besides, in [2], the “inhibition of S1P-induced Ca2+ mobilization (functional antagonism)” value is “minor”. Further, in [11], the “effect on inhibiting cAMP production as agonists” value is recorded as “Neither ponesimod nor fingolimod‐P showed any effect”. Further, in [12], the “effect on S1P-induced cAMP inhibition (functional antagonism)” value was “right shift of cAMP‐inhibitory curves”.
Regarding `CCCCCCCCCCCCC/C=C/[C@@H](O)[C@@H](N)COP(=O)(O)O` [S1P, Sphingosine 1‐phosphate], the “cell surface expression of S1P1” value in experiment [4] is reported as “significantly reduced cell surface expression”. For the same molecule, in [5], the “cell surface expression of S1P2” value is recorded as “significantly reduced cell surface expression”. Also, the “cell surface expression of S1P3” value in experiment [6] is listed as “significantly reduced cell surface expression”. For the same molecule, the “cell surface expression of S1P4” value in experiment [7] is “relatively less responsive”. Further, in experiment [8], the “cell surface expression of S1P5” value is given as “significantly reduced cell surface expression”. Moreover, the “cell surface expression of S1P1 after wash-out” value in experiment [9] was “recycled to the cell surface”. Also, the EC50 in experiment [1] (Homo sapiens, Astrocyte, read-out: logEC50, intracellular Ca2+ response (converted)) is 93.1 nM.

Broadly, the Kd is the free concentration of one partner at which half of the binding sites on the other are occupied at equilibrium, for simple one-to-one binding.
